Columns and labels:
CAL-27 [1] = experiment: Potentiation of 0.316 uM cisplatin-induced cytotoxicity against human CAL27 cells assessed as decrease in cell viability by measuring combination index at 500 uM preincubated for 48 hrs followed by cisplatin treatment measured after 72 hrs by MTT assay; format: functional; conditions: in the assay text read “at 500 nM” for “at 500 uM”
In short: (§1)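 Cal27 and cisplatin-resistant Cal27CisR cells were preincubated with the HDAC inhibitor for 48 h, then given cisplatin in combination. Viability was read by MTT after 72 h. The combination index was computed by the Chou–Talalay method: CI > 1 is antagonism, CI = 1 is additive, and CI < 0.9 is synergism. Points with fraction affected below 0.20 were flagged.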

CAL-27 [2] = experiment: Potentiation of 0.316 uM cisplatin-induced cytotoxicity against human CAL27 cells assessed as decrease in cell viability by measuring combination index at 900 uM preincubated for 48 hrs followed by cisplatin treatment measured after 72 hrs by MTT assay; format: functional; conditions: in the assay text read “at 900 nM” for “at 900 uM”; in short: as §1
CAL-27 [3] = experiment: Potentiation of 0.5 uM cisplatin-induced cytotoxicity against human CAL27 cells assessed as decrease in cell viability by measuring combination index at 1500 uM preincubated for 48 hrs followed by cisplatin treatment measured after 72 hrs by MTT assay; format: functional; in short: as §1
CAL-27 [4] = experiment: Potentiation of 1 uM cisplatin-induced cytotoxicity against human CAL27 cells assessed as decrease in cell viability by measuring combination index at 2000 uM preincubated for 48 hrs followed by cisplatin treatment measured after 72 hrs by MTT assay; format: functional; conditions: in the assay text read “at 2000 nM” for “at 2000 uM”; in short: as §1
CAL-27 [5] = experiment: Potentiation of 2 uM cisplatin-induced cytotoxicity against human CAL27 cells assessed as decrease in cell viability by measuring combination index at 1000 uM preincubated for 48 hrs followed by cisplatin treatment measured after 72 hrs by MTT assay; format: functional; conditions: in the assay text read “at 1000 nM” for “at 1000 uM”
In short: (§2)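 HDAC inhibitor was added 48 h before cisplatin, then cells were exposed to cisplatin for 72 h and viability was read by MTT assay. Combination index was computed by the Chou–Talalay method: CI > 1 is antagonism, CI = 1 additive, CI < 0.9 synergism. Points with fraction affected below 0.20 were flagged.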

CAL-27 [6] = experiment: Potentiation of 2 uM cisplatin-induced cytotoxicity against human CAL27 cells assessed as decrease in cell viability by measuring combination index at 1500 uM preincubated for 48 hrs followed by cisplatin treatment measured after 72 hrs by MTT assay; format: functional; conditions: in the assay text read “at 1500 nM” for “at 1500 uM”; in short: as §2
CAL-27 [7] = experiment: Potentiation of 2 uM cisplatin-induced cytotoxicity against human CAL27 cells assessed as decrease in cell viability by measuring combination index at 2000 uM preincubated for 48 hrs followed by cisplatin treatment measured after 72 hrs by MTT assay; format: functional; conditions: in the assay text read “at 2000 nM” for “at 2000 uM”; in short: as §2
[8] = target: T1, Histone deacetylase 1/6 (Homo sapiens) (UniProt Q13547+Q9UBN7); experiment: Inhibition of HDAC1/HDAC6 in human Cal27CisR cells assessed as potentiation of 1 uM cisplatin-induced cytotoxicity by measuring combination index at 1500 uM preincubated for 48 hrs followed by cisplatin treatment measured after 72 hrs by MTT assay; format: cell-based
In short: (§3)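 Cal27CisR cells preincubated 48 h with the HDAC inhibitor, then exposed to cisplatin for 72 h. Viability read by MTT. Combination index calculated by the Chou–Talalay method: CI > 1 antagonism, CI = 1 additive, CI < 0.9 synergism. Points with fraction affected below 0.20 are flagged. Values are the mean of three experiments.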

[9] = target: T1, Histone deacetylase 1/6 (Homo sapiens); experiment: Inhibition of HDAC1/HDAC6 in human Cal27CisR cells assessed as potentiation of 5 uM cisplatin-induced cytotoxicity by measuring combination index at 1000 uM preincubated for 48 hrs followed by cisplatin treatment measured after 72 hrs by MTT assay; format: cell-based; in short: as §1
[10] = target: T1, Histone deacetylase 1/6 (Homo sapiens); experiment: Inhibition of HDAC1/HDAC6 in human Cal27CisR cells assessed as potentiation of 10 uM cisplatin-induced cytotoxicity by measuring combination index at 900 nM preincubated for 48 hrs followed by cisplatin treatment measured after 72 hrs by MTT assay
[11] = target: T1, Histone deacetylase 1/6 (Homo sapiens); experiment: Inhibition of HDAC1/HDAC6 in human Cal27CisR cells assessed as potentiation of 3.16 uM cisplatin-induced cytotoxicity by measuring combination index at 900 nM preincubated for 48 hrs followed by cisplatin treatment measured after 72 hrs by MTT assay
[12] = target: T1, Histone deacetylase 1/6 (Homo sapiens); experiment: Inhibition of HDAC1/HDAC6 in human Cal27CisR cells assessed as potentiation of 3.16 uM cisplatin-induced cytotoxicity by measuring combination index at 1000 nM preincubated for 48 hrs followed by cisplatin treatment measured after 72 hrs by MTT assay
CAL-27 [13] = experiment: Potentiation of 0.5 uM cisplatin-induced cytotoxicity against human CAL27 cells assessed as decrease in cell viability by measuring combination index at 200 uM preincubated for 48 hrs followed by cisplatin treatment measured after 72 hrs by MTT assay; format: functional; in short: as §1
CAL-27 [14] = experiment: Potentiation of 1 uM cisplatin-induced cytotoxicity against human CAL27 cells assessed as decrease in cell viability by measuring combination index at 300 uM preincubated for 48 hrs followed by cisplatin treatment measured after 72 hrs by MTT assay; format: functional; in short: as §2
CAL-27 [15] = experiment: Potentiation of 1 uM cisplatin-induced cytotoxicity against human CAL27 cells assessed as decrease in cell viability by measuring combination index at 400 uM preincubated for 48 hrs followed by cisplatin treatment measured after 72 hrs by MTT assay; format: functional; in short: as §2
[16] = target: T1, Histone deacetylase 1/6 (Homo sapiens); experiment: Inhibition of HDAC1/HDAC6 in human Cal27CisR cells assessed as potentiation of 10 uM cisplatin-induced cytotoxicity by measuring combination index at 100 uM preincubated for 48 hrs followed by cisplatin treatment measured after 72 hrs by MTT assay; format: cell-based; in short: as §3
[17] = target: T1, Histone deacetylase 1/6 (Homo sapiens); experiment: Inhibition of HDAC1/HDAC6 in human Cal27CisR cells assessed as potentiation of 5 uM cisplatin-induced cytotoxicity by measuring combination index at 200 nM preincubated for 48 hrs followed by cisplatin treatment measured after 72 hrs by MTT assay
[18] = target: T1, Histone deacetylase 1/6 (Homo sapiens); experiment: Inhibition of HDAC1/HDAC6 in human Cal27CisR cells assessed as potentiation of 20 uM cisplatin-induced cytotoxicity by measuring combination index at 100 nM preincubated for 48 hrs followed by cisplatin treatment measured after 72 hrs by MTT assay
[19] = target: T1, Histone deacetylase 1/6 (Homo sapiens); experiment: Inhibition of HDAC1/HDAC6 in human Cal27CisR cells assessed as potentiation of 20 uM cisplatin-induced cytotoxicity by measuring combination index at 300 nM preincubated for 48 hrs followed by cisplatin treatment measured after 72 hrs by MTT assay

T1 sequence (Q13547 whole entry, looked up): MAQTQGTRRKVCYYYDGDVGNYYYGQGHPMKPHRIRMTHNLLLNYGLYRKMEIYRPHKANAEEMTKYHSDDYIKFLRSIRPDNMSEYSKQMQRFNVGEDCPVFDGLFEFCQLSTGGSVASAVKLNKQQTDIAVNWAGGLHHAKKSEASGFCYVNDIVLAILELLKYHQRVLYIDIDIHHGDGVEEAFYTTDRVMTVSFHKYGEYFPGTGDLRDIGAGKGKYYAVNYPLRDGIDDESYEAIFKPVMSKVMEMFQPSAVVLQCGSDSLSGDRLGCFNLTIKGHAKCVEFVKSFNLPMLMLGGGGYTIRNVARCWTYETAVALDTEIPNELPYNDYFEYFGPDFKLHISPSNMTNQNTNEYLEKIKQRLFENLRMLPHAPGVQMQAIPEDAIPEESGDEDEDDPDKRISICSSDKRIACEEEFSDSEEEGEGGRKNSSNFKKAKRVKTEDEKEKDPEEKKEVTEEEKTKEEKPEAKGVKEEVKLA
T1 sequence (Q9UBN7 whole entry, looked up): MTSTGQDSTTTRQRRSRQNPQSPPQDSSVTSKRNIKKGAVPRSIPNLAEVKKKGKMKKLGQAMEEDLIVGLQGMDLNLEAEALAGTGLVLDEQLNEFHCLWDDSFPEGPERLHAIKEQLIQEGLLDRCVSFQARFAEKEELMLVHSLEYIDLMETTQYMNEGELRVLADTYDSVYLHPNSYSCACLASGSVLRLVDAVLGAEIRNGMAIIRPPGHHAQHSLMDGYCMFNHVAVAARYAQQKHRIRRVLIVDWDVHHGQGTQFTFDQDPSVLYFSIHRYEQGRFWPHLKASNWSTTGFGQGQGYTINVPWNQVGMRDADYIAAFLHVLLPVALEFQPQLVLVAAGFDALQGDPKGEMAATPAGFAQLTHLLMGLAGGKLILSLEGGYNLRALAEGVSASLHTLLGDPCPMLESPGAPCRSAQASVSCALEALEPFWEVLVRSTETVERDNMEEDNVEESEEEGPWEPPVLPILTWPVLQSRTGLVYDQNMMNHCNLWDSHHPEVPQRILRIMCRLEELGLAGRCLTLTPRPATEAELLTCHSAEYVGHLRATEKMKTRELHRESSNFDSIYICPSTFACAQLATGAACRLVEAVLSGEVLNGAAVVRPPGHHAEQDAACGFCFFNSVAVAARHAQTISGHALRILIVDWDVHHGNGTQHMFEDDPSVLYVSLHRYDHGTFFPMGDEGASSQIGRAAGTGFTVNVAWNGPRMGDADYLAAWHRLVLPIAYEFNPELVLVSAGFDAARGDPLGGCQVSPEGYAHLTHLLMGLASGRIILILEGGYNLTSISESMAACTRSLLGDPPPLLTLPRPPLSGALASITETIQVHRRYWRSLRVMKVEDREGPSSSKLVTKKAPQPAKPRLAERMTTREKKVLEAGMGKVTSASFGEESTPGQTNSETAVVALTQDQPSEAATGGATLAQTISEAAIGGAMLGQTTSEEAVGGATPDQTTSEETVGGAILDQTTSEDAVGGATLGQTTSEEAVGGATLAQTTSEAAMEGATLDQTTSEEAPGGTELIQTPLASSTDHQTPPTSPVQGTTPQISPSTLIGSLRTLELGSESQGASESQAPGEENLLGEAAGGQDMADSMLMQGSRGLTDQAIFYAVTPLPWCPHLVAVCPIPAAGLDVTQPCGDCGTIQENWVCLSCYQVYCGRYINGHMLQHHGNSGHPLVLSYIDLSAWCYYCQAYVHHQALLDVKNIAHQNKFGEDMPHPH

| Compound | CI (CAL-27 [1]) | CI (CAL-27 [2]) | CI (CAL-27 [3]) | CI (CAL-27 [4]) | CI (CAL-27 [5]) | CI (CAL-27 [6]) | CI (CAL-27 [7]) | CI [8] | CI [9] | CI [10] | CI [11] | CI [12] | CI (CAL-27 [13]) | CI (CAL-27 [14]) | CI (CAL-27 [15]) | CI [16] | CI [17] | CI [18] | CI [19] |
| --- | --- | --- | --- | --- | --- | --- | --- | --- | --- | --- | --- | --- | --- | --- | --- | --- | --- | --- | --- |
| COc1cc(NC(=O)NOCCCCCC(=O)NO)c2ncccc2c1 | 0.86 | 0.77 | 0.74 | 0.75 | 0.41 | 0.6 | 0.7 | 1 | 0.43 | 0.43 | 0.79 | 0.63 |  |  |  |  |  |  |  |
| COc1cc(NC(=O)NOCCCCCC(=O)NO)c2nc(OC)cc(C)c2c1 | 0.79 |  |  |  |  |  |  |  |  |  |  |  | 0.96 | 0.64 | 0.51 | 0.41 | 0.38 | 0.34 | 0.17 |
| COc1cc(NC(=O)NOCCCCCC(=O)NO)c2nccc(C)c2c1 |  |  |  |  |  |  |  |  |  |  |  |  | <0.2 | 0.44 | 0.39 | < 0.2 | < 0.2 | 0.73 | 0.34 |

Reference: ChEMBL document CHEMBL4014350, “Alkoxyurea-Based Histone Deacetylase Inhibitors Increase Cisplatin Potency in Chemoresistant Cancer Cell Lines” (J Med Chem, 2017)
